Results taken from paper PMC12398706 (ACS chemical neuroscience, 2025).
Counter-ions that a name gives are not always drawn. Like-named read-outs stand apart in the source and are kept apart here.

How the values were obtained:
SERT [1] = molecular target: T1, SERT (Homo sapiens, UniProt P31645); format: cell-based
SERT [2] = molecular target: T1, SERT; assay: SERT efflux assay; format: cell-based; conditions: for SERT efflux, single concentration: 10 μM, normalized to vehicle (0.1% DMSO = 0%) and 100 μM PCA = 100%
In short: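 hSERT-N1-pEYFP transfected (0.1 μg/well) into HEK293T cells (DMEM, 10% FBS) at seeding, 24 h before assay. In HBSS with 2 mM MgCl2, 2 mM CaCl2 and 5 mM HEPES at 37 °C, cells were loaded with 40 nM [3H]5-HT for 20 min, washed, then exposed 20 min to test compound (final 10 μM–1 nM, 0.1% DMSO). After washing and NaOH lysis, retained radioactivity was scintillation-counted. EC50/Span came from three-parameter log(agonist)-response fits.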

SERT [3] = molecular target: T1, SERT; assay: NIMH PDSP radioligand binding, SERT; conditions: 10 μM; N = 1 in quadruplicate
5-HT3 receptors = molecular target: T2, 5-HT3 receptors (Homo sapiens, UniProt P46098); assay: NIMH PDSP radioligand binding, 5-HT3; conditions: 10 μM; N = 1 in quadruplicate
T2 sequence (P46098 24-478): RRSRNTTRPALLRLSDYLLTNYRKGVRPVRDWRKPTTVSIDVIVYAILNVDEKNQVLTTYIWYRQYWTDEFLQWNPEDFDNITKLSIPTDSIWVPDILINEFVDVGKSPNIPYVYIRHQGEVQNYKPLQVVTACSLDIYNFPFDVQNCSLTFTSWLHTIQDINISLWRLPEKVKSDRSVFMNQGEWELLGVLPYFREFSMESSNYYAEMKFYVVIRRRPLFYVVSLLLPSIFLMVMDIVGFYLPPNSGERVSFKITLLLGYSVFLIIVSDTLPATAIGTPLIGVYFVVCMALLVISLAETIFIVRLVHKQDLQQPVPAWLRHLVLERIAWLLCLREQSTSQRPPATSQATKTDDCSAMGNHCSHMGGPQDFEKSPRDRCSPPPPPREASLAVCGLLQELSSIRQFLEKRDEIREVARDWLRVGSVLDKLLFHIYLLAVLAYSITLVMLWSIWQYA
In short: (§1)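 Outsourced screen run by the NIMH Psychoactive Drug Screening Program across a broad target panel. Test compound at 10 μM; read-out was % inhibition of binding of a radiolabelled ligand specific to each target. Single experiment (N = 1) run in quadruplicate, with the averaged value reported.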

sigma 1 = assay: NIMH PDSP radioligand binding, sigma 1; conditions: 10 μM; N = 1 in quadruplicate
In short: as §1

sigma 2 = assay: NIMH PDSP radioligand binding, sigma 2; conditions: 10 μM; N = 1 in quadruplicate
In short: as §1

DAT = DAT (Homo sapiens, UniProt Q01959); assay: NIMH PDSP radioligand binding, DAT; conditions: 10 μM; N = 1 in quadruplicate
In short: as §1

NET = NET (Homo sapiens, UniProt P23975); assay: NIMH PDSP radioligand binding, NET; conditions: 10 μM; N = 1 in quadruplicate
In short: as §1

H1 = H1 (Homo sapiens, UniProt P35367); assay: NIMH PDSP radioligand binding, H1; conditions: 10 μM; N = 1 in quadruplicate
In short: as §1

5-HT2B = 5-HT2B (Homo sapiens, UniProt P41595); assay: NIMH PDSP radioligand binding, 5-HT2B; conditions: 10 μM; N = 1 in quadruplicate
In short: as §1

adrenergic receptors = assay: NIMH PDSP radioligand binding, adrenergic receptors; conditions: 10 μM; N = 1 in quadruplicate
In short: as §1

SERT-PG^601,602AA = SERT-PG^601,602AA (Homo sapiens, UniProt P31645, G602A/P601A); assay: SERT pharmacochaperoning assay; format: cell-based; conditions: 20 μM, 24 h; normalized to vehicle (0.2% DMSO = 0%) and 20 μM noribogaine = 100%
In short: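 HEK293T cells (DMEM, 10% FBS) were transfected at seeding with the misfolding SERT-PG601,602AA plasmid (0.1 μg/well) and kept overnight at 37 °C, 5% CO2. They were then exposed 24 h to test compound at a final 20 μM (0.2% DMSO) in fresh medium. Four 10-min washes with supplemented HBSS preceded 10-min uptake of 40 nM [3H]5-HT. Cells were washed, lysed in 10 mM NaOH and scintillation-counted.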

SERT [4] = molecular target: T1, SERT; conditions: cited from earlier work
SERT [5] = molecular target: T1, SERT; conditions: cocaine 10 μM; value taken from a previous report; cited from earlier work
serotonin uptake = conditions: cited from earlier work
SERT [6] = molecular target: T1, SERT; conditions: cited from earlier work; remark: listed apart in the source
[7] = concentration-response, compared to UCD0184

Sequence of 5-HT2B (P41595 whole entry, species assumed): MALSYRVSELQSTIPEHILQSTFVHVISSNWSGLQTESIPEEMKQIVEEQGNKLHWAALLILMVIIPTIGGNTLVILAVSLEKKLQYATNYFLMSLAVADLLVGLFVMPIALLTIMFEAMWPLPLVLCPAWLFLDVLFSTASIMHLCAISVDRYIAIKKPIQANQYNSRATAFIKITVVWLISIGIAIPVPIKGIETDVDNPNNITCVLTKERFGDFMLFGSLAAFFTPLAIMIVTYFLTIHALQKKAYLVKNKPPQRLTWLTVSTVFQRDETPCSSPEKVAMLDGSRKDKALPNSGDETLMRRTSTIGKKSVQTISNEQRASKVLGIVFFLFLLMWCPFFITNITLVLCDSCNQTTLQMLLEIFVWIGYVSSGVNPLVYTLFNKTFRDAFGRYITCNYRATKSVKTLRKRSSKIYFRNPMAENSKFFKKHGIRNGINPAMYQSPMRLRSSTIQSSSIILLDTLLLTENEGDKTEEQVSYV
Sequence of NET (P23975 whole entry): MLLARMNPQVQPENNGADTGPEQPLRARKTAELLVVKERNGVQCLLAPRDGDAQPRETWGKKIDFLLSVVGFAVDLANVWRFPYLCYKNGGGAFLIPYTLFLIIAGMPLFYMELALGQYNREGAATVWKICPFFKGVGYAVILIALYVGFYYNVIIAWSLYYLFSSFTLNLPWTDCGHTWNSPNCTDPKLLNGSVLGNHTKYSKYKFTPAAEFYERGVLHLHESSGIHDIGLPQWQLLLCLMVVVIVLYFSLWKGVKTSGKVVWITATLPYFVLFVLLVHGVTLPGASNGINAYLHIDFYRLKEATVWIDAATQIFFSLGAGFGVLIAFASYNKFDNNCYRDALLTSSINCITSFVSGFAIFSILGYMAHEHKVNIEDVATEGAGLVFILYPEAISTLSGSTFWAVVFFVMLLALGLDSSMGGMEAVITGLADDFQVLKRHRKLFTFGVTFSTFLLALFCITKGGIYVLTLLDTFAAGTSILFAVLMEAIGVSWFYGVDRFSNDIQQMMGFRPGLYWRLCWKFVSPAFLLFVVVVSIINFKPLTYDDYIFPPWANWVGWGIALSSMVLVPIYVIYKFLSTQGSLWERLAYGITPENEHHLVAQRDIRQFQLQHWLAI
Sequence of DAT (Q01959 whole entry, species assumed): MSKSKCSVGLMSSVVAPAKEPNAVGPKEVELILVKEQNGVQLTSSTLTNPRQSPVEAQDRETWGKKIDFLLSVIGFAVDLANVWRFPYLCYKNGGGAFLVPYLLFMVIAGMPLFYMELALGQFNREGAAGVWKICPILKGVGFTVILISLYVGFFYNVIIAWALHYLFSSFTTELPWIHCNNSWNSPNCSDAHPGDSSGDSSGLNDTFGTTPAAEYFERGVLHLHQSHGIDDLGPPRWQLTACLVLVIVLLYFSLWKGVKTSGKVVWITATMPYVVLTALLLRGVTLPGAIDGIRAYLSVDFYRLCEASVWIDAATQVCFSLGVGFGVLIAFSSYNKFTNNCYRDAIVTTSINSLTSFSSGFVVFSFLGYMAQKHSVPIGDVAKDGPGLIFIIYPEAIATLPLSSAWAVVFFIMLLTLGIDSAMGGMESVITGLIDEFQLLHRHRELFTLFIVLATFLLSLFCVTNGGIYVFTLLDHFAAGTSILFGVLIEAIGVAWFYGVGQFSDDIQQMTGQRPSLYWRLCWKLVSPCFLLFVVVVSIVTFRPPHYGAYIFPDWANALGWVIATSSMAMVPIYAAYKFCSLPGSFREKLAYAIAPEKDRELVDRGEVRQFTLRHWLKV
Sequence of H1 (P35367 whole entry): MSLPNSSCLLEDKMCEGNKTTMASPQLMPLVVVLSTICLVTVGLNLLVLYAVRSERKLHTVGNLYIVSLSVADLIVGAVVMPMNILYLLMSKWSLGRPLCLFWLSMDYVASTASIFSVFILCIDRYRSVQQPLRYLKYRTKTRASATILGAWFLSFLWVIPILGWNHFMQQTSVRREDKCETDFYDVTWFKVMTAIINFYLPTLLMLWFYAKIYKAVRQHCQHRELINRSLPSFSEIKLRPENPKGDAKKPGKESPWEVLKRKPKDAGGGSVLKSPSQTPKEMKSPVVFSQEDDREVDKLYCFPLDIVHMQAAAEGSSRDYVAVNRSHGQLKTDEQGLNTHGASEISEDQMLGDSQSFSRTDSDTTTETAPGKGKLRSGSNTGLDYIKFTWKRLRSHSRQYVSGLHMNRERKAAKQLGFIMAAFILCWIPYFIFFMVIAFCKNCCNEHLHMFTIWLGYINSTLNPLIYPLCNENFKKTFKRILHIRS

Row | Structure (SMILES) | % inhibition of radioligand binding at SERT (in words) (SERT [3]) | % inhibition of radioligand binding at 5-HT3 (in words) (5-HT3 receptors) | % inhibition of radioligand binding at sigma 1 (in words) (sigma 1) | % inhibition of radioligand binding at sigma 2 (in words) (sigma 2) | % inhibition of radioligand binding at DAT (in words) (DAT) | % inhibition of radioligand binding at NET (in words) (NET) | % inhibition of radioligand binding at H1 (in words) (H1) | % inhibition of radioligand binding at 5-HT2B (in words) (5-HT2B) | % inhibition of radioligand binding at adrenergic receptors (in words) (adrenergic receptors) | SERT inhibition, single concentration (SERT [1]) | SERT efflux, single concentration (SERT [2]; HEK293T) | further results
1 | CN1C2C=C(c3c[nH]c4ccc(F)cc34)CC1CC2 (centres unmarked) [UCD0093] | substantial binding | high affinity | potent ligands | potent ligands | potent ligands | potent ligands | potent ligands | potent ligands | potent ligands |  |  | SERT inhibition potency and efficacy (in words) (SERT [1]; [7]): drastically increased SERT inhibition potency; SERT efflux potency and efficacy (in words) (SERT [2]; [7]): minimal effect on SERT efflux
2 | CN1C2C=C(c3c[nH]c4ccccc34)CC1CC2 (centres unmarked) [UCD0184] | substantial binding | high affinity | potent ligands | potent ligands | potent ligands | potent ligands | potent ligands | potent ligands | potent ligands | near full inhibition | appreciable 5-HT efflux | SERT inhibition Span (Emax) (SERT [1]): 105%; EC50 (SERT [1]; read-out: SERT inhibition EC50, concentration-response, HEK293T): 1100 nM; type of serotonin releasing agent (SRA): full or partial (SERT [2]; SERT-transfected HEK293T cells): full; SERT efflux Span (Emax) (SERT [2]; concentration-response, normalized to vehicle 0% and 100 μM PCA 100%): 75.1%; EC50 (SERT [2]; read-out: SERT efflux EC50, concentration-response, HEK293T): 582 nM; SERT pharmacochaperoning efficacy compared to noribogaine (SERT-PG^601,602AA): did not act as a SERT pharmacochaperone; selectivity for SERT over DAT (SERT [4]): approximately 10 fold; selectivity for SERT over NET (SERT [4]): ~100 fold
3 | COC(=O)[C@H]1[C@@H](OC(=O)c2ccccc2)C[C@@H]2CC[C@H]1N2C [cocaine, (−)-cocaine hydrochloride] |  |  |  |  |  |  |  |  |  |  |  | SERT inhibition, single concentration (SERT [5]): ~ 50%
4 | CN1[C@@H]2C[C@@H](OC(=O)[C@H](CO)c3ccccc3)C[C@H]1[C@@H]1O[C@@H]12 [scopolamine, scopolamine hydrobromide trihydrate, reference compound] |  |  |  |  |  |  |  |  |  | meaningful levels of SERT inhibition |  | 
5 | CN1C2CCC1CC(OC(=O)c1ccccc1)C2 (centres unmarked) [tropacocaine] |  |  |  |  |  |  |  |  |  |  | no effect | serotonin uptake inhibition activity relative to cocaine (in words) (serotonin uptake): reduced activity relative to cocaine; SERT binding affinity relative to cocaine (in words) (SERT [6]): reduced activity relative to cocaine
